Test results published in publication PMC6315097 (The Korean Journal of Physiology & Pharmacology : Official …, 2018).

How the values were obtained:
db/db mice = assay: 4-week repeated administration in db/db mice; type: in vivo; settings: 4-week repeated oral dosing
In short: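 Male db/db mice, 8 weeks old, 7 per group, allocated by HbA1c and blood glucose after a 16 h fast. Test compound given orally once daily for 28 days. HbA1c measured from tail-vein blood on days 0 and 28. Blood glucose checked twice weekly. Body weight taken daily. OGTT on day 29, 24 h after the last dose: glucose 2 g/kg, samples at −60, 0, 15, 30, 60 and 120 min. Mean±S.E.M.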

male C57BL/6 mice [1] = assay: Oral glucose tolerance test in normoglycemic mice; type: in vivo
In short: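 Male C57BL/6 mice, 8 weeks old, fasted 16 h. Test compound given orally 30 min before a glucose load of 2 g/kg (10 ml/kg). Tail-nick blood glucose read by glucose strip before loading and at 0, 15, 30, 60 and 120 min after. Glucose AUC0–120min calculated by the trapezoidal rule. n=6; mean±S.E.M.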

male C57BL/6 mice [2] = assay: Total GLP-1 in plasma after glucose loading in normoglycemic mice; type: in vivo; settings: 30 min after glucose loading
In short: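 Fasted (16 h) 8-week-old male C57BL/6 mice, 7 per group, dosed orally with test compound or vehicle 30 min before a 2 g/kg glucose load. Plasma collected from the subclavian vein 30 min after loading. Total GLP-1 measured by multispecies ELISA. One-way ANOVA with Dunnett's test versus vehicle.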

mice = settings: cited from earlier work
male C57BL/6 mice [3] = assay: Urinary glucose excretion over 24 h in normoglycemic mice; type: in vivo; settings: single oral dose 3 mg/kg with 2 g/kg glucose, 24 h urine
In short: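 Male C57BL/6 mice, 8 weeks old, 3 per group, allocated by body weight and fasted overnight. […] Urine collected in metabolism cages over 24 h. Urine volume and glucose measured by clinical chemistry analyser and normalised to body weight.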

human SGLT2 = target: T1, human SGLT2 (Homo sapiens, UniProt P31639); assay: [14C]-AMG uptake inhibition in HEK293 cells stably expressing human SGLT2; type: cell-based; settings: human SGLT2 vs human SGLT1, in vitro
T1 sequence (P31639 1-672): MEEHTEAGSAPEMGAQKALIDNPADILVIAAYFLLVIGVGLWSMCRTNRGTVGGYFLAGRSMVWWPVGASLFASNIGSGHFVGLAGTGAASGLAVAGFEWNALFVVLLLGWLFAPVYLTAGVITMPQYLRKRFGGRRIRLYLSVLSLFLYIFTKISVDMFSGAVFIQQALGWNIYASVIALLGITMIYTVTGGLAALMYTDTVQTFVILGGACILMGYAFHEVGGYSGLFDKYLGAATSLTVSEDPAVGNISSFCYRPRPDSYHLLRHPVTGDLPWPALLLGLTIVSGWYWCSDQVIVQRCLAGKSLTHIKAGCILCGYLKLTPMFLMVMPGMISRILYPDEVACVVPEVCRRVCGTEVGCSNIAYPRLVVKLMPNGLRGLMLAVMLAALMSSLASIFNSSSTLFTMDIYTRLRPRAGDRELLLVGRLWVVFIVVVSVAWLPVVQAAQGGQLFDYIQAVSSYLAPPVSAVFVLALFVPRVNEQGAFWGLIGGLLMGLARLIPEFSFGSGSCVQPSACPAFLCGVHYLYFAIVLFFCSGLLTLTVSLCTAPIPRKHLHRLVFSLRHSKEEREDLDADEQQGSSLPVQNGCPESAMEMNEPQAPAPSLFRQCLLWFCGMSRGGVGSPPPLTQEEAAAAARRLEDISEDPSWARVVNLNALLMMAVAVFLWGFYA

[4] = Pharmacokinetic profiles in male C57BL/6 mice; type: in vivo; settings: for AUC(0-t): AUC0-24hr
[5] = single oral 1 mg/kg 30 min before glucose 2 g/kg
[6] = male, C57BL/6, mouse, plasma, po
[7] = male, C57BL/6, mouse, plasma, po, 0.3 mg/kg, mice
[8] = male, C57BL/6, mouse, plasma, po, 1 mg/kg, mice

Row | Structure (SMILES) | change in body weight compared to vehicle-treated db/db mice (db/db mice) | effect on blood glucose increases during OGTT (male C57BL/6 mice [1]; [5]) | Total GLP-1 in plasma (male C57BL/6 mice [2]; single oral 1 mg/kg) | reduction of glucose reabsorption (mice; SGLT1 and SGLT2 double-knockout mice) | inhibition of glucose reabsorption (mice; wild-type mice) | Urinary glucose excretion (male C57BL/6 mice [3]) | selectivity for SGLT2 over SGLT1 (human SGLT2) | area under the curve (AUC) of glucose tolerance, OGTT 120 min (male C57BL/6 mice [1]; single oral 0.3 mg/kg 30 min before glucose 2 g/kg) | area under the curve (AUC) of glucose tolerance, OGTT 120 min (male C57BL/6 mice [1]; [5]) | area under the curve (AUC) of glucose tolerance, OGTT 120 min (male C57BL/6 mice [1]; single oral 3 mg/kg 30 min before glucose 2 g/kg) | Tmax [4, 6] | half-life [4, 6] | AUC(0-t) [4, 7] | Cmax [4, 7] | AUC(0-t) [4, 8] | Cmax [4, 8] | AUC(0-t) ([4]; male, C57BL/6, mouse, plasma, po, 3 mg/kg, mice) | maximum plasma level ([4]; mice, single oral dose 0.1 mg/kg) | Total GLP-1 in plasma (male C57BL/6 mice [2]; single oral 0.3 mg/kg) | Total GLP-1 in plasma (male C57BL/6 mice [2]; single oral 3 mg/kg, 3 mg/kg)
1 | CCOc1ccc(Cc2cc([C@@H]3O[C@H](CO)[C@@H](O)[C@H](O)[C@H]3O)ccc2Cl)cc1 [Dapagliflozin, (1S)-1,5-anhydro-1-C-{4-chloro-3-[(4-ethoxyphenyl)methyl]phenyl}-D-glucitol, reference compound] | did not induce a significant change in body weight | decreased blood glucose increases during OGTT | 15.5 ± 5.7 pM |  |  |  |  |  |  |  |  |  |  |  |  |  |  |  |  | 
2 | OC[C@H]1O[C@@H](c2ccc(Cl)c(Cc3ccc(O[C@H]4CCOC4)cc3)c2)[C@H](O)[C@@H](O)[C@@H]1O [Empagliflozin] |  |  |  | 100% | 56% |  |  |  |  |  |  |  |  |  |  |  |  |  |  | 
3 | CCc1ccc(Cc2cc([C@@H]3O[C@H](CO)[C@@H](O)[C@H](O)[C@H]3O)cc3c2CCC3)cc1 [HM41322, (2S,3R,4R,5S,6R)-2-[7-(4-ethylbenzyl)-2,3-dihydro-1H-inden-5-yl]-6-(hydroxymethyl)tetrahydro-2H-pyran-3,4,5-triol] | did not induce a significant change in body weight |  | 18.0 ± 5.0 pM |  |  | 19.32±1.16 mg/g body weight | 10 fold | 303.3 ± 60.17 mg·h/dL | 228.5 ± 16.96 mg·h/dL | 170.7 ± 13.14 mg·h/dL | 0.5 h | 3.1 h | 473 ng·h/mL | 142 ng/mL | 1300 ng·h/mL | 439 ng/mL | 5460 ng·h/mL | 142 ng/mL | 15.0 ± 6.6 pM | 34.2 ± 9.7 pM
